Reference: ChEMBL document CHEMBL5705899 (Biochem J, 2014)
Activity calls are given as the source filed them. The rule behind the calls is not given here.

Columns and labels:
[1] = target: Mitogen-activated protein kinase kinase kinase 10 (Homo sapiens) (UniProt Q02779); assay: Inhibition of human MAP3K10 at 1 uM using histon H2B as substrate in presence of 33P-ATP by ProQinase assay
[2] = target: Protein-tyrosine kinase 6 (Homo sapiens) (UniProt Q13882); assay: Inhibition of recombinant human N-terminal His6-tagged BRK (1 to 451 residues) expressed in baculovirus infected Sf21 cells assessed as remaining activity at 1 uM using Poly (Glu,Tyr) as substrate incubated for 30 mins in presence of [gamma-33P]ATP by filter binding method relative to control
Sequence of Protein-tyrosine kinase 6 (Homo sapiens) (Q13882 whole entry, looked up, the tested form may be a part): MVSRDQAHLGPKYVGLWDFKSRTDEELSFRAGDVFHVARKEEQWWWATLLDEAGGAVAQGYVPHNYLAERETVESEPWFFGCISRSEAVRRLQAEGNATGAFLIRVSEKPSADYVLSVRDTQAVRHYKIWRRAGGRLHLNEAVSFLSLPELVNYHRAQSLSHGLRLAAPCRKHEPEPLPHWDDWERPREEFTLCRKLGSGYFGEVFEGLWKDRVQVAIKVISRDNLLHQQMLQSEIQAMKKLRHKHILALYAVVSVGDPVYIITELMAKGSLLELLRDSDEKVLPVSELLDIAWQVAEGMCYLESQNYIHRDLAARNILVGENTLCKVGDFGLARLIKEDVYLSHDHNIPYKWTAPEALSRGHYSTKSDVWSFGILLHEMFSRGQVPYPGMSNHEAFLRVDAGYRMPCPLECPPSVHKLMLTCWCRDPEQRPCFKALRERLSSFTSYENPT

[3] = target: Serine/threonine-protein kinase Sgk1 (Homo sapiens) (UniProt O00141); assay: Inhibition of human SGK1 at 1 uM using RBER-GSK3 as substrate in presence of 33P-ATP by ProQinase assay
[4] = target: Phosphatidylinositol 4,5-bisphosphate 3-kinase catalytic subunit alpha isoform (Homo sapiens, UniProt P42336); assay: Inhibition of PI3Kalpha (unknown origin) using PtdIns(4,5)P2 as substrate preincubated for 20 mins followed by substrate addition and measured after 80 mins by Kinase-Glo assay
Sequence of Phosphatidylinositol 4,5-bisphosphate 3-kinase catalytic subunit alpha isoform (P42336 whole entry, canonical isoform): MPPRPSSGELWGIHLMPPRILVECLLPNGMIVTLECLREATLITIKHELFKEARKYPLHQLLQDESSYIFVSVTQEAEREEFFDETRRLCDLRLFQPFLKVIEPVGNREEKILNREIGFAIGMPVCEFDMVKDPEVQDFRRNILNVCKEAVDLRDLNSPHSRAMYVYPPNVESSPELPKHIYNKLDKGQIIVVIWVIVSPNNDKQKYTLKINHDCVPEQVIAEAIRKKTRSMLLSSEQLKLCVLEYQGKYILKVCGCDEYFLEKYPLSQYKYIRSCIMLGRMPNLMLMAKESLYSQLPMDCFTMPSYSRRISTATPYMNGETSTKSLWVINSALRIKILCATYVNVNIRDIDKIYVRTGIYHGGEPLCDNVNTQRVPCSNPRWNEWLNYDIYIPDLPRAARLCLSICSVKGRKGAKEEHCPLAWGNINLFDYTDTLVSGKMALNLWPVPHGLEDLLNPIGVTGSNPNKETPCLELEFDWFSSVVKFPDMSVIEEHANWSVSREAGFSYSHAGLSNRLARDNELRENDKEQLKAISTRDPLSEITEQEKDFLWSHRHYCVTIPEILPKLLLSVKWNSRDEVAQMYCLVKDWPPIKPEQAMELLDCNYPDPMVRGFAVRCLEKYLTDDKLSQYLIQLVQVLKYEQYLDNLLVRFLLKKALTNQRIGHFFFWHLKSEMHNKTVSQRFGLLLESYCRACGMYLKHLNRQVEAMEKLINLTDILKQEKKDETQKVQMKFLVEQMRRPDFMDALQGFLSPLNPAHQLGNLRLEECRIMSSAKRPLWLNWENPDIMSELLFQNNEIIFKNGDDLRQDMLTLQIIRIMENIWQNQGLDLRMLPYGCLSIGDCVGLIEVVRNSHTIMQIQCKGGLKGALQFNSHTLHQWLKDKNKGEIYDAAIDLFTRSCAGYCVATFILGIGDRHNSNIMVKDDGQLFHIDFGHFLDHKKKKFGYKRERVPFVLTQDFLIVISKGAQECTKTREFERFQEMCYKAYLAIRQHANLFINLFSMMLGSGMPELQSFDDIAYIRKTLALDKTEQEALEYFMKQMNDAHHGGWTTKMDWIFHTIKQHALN
Summary of the method: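 PIK3CA at 20 nM in 50 mM Tris/HCl pH 7.4, 0.05% CHAPSO, 10 mM MgCl2 and 2.1 mM DTT was pre-incubated with inhibitor at varying concentrations for 20 min. Then 80 μM PtdIns(4,5)P2 and 8 μM ATP (below apparent Km) were added, with 2% DMSO final. The reaction ran 80 min at ambient temperature, followed by Kinase-Glo Plus for 20 min and a luminescence read.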

[5] = target: Serine/threonine-protein kinase D3 (Homo sapiens) (UniProt O94806); assay: Inhibition of human PKCnu at 1 uM using bio-4xCHKT as substrate in presence of 33P-ATP by ProQinase assay
[6] = target: Ephrin type-B receptor 3 (Homo sapiens) (UniProt P54753); assay: Inhibition of recombinant human N-terminal His6-tagged EPHB3 (561 to 998 residues) expressed in Escherichia coli assessed as remaining activity at 1 uM using Poly(Glu, Tyr) as substrate incubated for 30 mins in presence of [gamma-33P]ATP by filter binding method relative to control
[7] = target: MAP/microtubule affinity-regulating kinase 3 (Homo sapiens) (UniProt P27448); assay: Inhibition of human MARK3 at 1 uM using RBER-CHKtide as substrate in presence of 33P-ATP by ProQinase assay
[8] = target: Death-associated protein kinase 3 (Homo sapiens) (UniProt O43293); assay: Inhibition of human DAPK3 at 1 uM using RBER-GSK3 as substrate in presence of 33P-ATP by ProQinase assay
[9] = target: Phosphatidylinositol 4,5-bisphosphate 3-kinase catalytic subunit gamma isoform (Homo sapiens, UniProt P48736); assay: Inhibition of human PIK3CG using PIP2/PS as substrate by ADP-Glo assay
[10] = target: Mitogen-activated protein kinase kinase kinase 2 (Homo sapiens) (UniProt Q9Y2U5); assay: Inhibition of human MEKK2 at 1 uM using casein as substrate in presence of 33P-ATP by ProQinase assay
Sequence of Mitogen-activated protein kinase kinase kinase 2 (Homo sapiens) (Q9Y2U5 whole entry): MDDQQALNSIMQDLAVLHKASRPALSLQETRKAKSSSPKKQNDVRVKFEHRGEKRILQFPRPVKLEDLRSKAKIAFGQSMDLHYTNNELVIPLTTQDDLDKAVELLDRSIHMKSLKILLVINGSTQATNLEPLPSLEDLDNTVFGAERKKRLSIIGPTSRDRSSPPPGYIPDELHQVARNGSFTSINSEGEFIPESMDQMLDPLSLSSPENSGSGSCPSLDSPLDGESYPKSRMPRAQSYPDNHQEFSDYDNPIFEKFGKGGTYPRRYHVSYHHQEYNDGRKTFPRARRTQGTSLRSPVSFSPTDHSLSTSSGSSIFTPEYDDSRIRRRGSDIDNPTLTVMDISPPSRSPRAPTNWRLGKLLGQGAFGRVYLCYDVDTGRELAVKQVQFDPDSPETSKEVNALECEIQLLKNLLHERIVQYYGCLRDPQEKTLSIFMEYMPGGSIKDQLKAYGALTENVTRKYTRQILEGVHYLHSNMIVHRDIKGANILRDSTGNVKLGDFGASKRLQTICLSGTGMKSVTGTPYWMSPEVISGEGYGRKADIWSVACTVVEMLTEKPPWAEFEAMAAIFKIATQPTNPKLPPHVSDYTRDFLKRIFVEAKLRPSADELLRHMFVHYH

[11] = target: PI3-kinase p110-alpha/p85-alpha (Homo sapiens, UniProt P42336); assay: Inhibition of human PIK3CA/PIK3R1 using PIP2/PS as substrate by ADP-Glo assay; assay type: protein-complex assay
Sequence of PI3-kinase p110-alpha/p85-alpha (P27986 whole entry): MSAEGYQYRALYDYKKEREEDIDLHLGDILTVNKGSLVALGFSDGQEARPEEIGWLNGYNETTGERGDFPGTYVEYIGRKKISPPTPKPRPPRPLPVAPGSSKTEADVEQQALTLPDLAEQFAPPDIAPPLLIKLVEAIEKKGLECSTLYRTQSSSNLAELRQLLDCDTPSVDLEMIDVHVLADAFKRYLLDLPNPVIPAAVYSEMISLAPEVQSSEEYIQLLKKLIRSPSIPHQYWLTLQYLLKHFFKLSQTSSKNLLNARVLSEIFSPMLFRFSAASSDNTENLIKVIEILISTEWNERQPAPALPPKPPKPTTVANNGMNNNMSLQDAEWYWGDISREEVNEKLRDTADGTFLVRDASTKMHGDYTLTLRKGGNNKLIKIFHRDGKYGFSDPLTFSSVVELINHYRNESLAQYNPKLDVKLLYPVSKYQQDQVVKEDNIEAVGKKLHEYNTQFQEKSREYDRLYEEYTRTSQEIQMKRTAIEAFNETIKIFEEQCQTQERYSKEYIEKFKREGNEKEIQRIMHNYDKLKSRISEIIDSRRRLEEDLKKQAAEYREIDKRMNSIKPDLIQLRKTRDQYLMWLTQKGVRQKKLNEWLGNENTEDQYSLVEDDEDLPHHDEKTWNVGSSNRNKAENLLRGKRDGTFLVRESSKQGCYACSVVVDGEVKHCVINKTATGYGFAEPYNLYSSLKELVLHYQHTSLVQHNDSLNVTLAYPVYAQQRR
Sequence of PI3-kinase p110-alpha/p85-alpha (P42336 whole entry): as the sequence (P42336 whole entry, canonical isoform) above

[12] = target: Dual specificity protein kinase CLK2 (Homo sapiens) (UniProt P49760); assay: Inhibition of human CLK2 at 1 uM using RBER-GSK3 as substrate in presence of 33P-ATP by ProQinase assay
[13] = target: Tyrosine-protein kinase Blk (Homo sapiens) (UniProt P51451); assay: Inhibition of human BLK at 1 uM using polyEY as substrate in presence of 33P-ATP by ProQinase assay
[14] = target: Tyrosine-protein kinase Srms (Homo sapiens) (UniProt Q9H3Y6); assay: Inhibition of human SRMS at 1 uM using PolyEY as substrate in presence of 33P-ATP by ProQinase assay
[15] = target: Casein kinase I isoform delta (Homo sapiens) (UniProt P48730); assay: Inhibition of recombinant human N-terminal GST-tagged CK1delta (1 to 415 residues) expressed in Escherichia coli assessed as remaining activity at 1 uM using RRKDLHDDEEDEAMSITA as substrate incubated for 30 mins in presence of [gamma-33P]ATP by filter binding method relative to control
[16] = target: Serine/threonine-protein kinase Chk1 (Homo sapiens) (UniProt O14757); assay: Inhibition of human CHK1 at 1 uM using RBER-CHKtide as substrate in presence of 33P-ATP by ProQinase assay
Sequence of Serine/threonine-protein kinase Chk1 (Homo sapiens) (O14757 whole entry, the tested form may be a part): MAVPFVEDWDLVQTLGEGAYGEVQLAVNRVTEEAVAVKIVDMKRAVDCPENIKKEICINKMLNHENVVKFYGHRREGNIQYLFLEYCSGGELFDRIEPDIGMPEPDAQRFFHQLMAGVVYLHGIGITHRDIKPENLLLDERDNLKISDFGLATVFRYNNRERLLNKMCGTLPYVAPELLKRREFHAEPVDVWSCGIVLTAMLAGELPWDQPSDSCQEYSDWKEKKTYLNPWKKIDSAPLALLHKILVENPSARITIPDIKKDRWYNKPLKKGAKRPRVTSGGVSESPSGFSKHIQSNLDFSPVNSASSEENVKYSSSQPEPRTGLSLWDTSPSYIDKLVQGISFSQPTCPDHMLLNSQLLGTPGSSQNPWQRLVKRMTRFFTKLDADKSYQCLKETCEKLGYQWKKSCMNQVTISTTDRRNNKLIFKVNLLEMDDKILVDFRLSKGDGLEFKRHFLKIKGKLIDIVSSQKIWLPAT

[17] = target: Serine/threonine-protein kinase ULK2 (Homo sapiens) (UniProt Q8IYT8); assay: Inhibition of recombinant human ULK2 (1 to 1036 residues) expressed in baculovirus infected Sf21 cells assessed as remaining activity at 1 uM using MBP as substrate incubated for 30 mins in presence of [gamma-33P]ATP by filter binding method relative to control
[18] = target: Ephrin type-B receptor 4 (Homo sapiens) (UniProt P54760); assay: Inhibition of recombinant human N-terminal His6-tagged EPHB4 (561 to 987 residues) expressed in baculovirus infected Sf21 cells assessed as remaining activity at 1 uM using Poly (Glu,Tyr) as substrate incubated for 30 mins in presence of [gamma-33P]ATP by filter binding method relative to control
Sequence of Ephrin type-B receptor 4 (Homo sapiens) (P54760 whole entry, the tested form may be a part): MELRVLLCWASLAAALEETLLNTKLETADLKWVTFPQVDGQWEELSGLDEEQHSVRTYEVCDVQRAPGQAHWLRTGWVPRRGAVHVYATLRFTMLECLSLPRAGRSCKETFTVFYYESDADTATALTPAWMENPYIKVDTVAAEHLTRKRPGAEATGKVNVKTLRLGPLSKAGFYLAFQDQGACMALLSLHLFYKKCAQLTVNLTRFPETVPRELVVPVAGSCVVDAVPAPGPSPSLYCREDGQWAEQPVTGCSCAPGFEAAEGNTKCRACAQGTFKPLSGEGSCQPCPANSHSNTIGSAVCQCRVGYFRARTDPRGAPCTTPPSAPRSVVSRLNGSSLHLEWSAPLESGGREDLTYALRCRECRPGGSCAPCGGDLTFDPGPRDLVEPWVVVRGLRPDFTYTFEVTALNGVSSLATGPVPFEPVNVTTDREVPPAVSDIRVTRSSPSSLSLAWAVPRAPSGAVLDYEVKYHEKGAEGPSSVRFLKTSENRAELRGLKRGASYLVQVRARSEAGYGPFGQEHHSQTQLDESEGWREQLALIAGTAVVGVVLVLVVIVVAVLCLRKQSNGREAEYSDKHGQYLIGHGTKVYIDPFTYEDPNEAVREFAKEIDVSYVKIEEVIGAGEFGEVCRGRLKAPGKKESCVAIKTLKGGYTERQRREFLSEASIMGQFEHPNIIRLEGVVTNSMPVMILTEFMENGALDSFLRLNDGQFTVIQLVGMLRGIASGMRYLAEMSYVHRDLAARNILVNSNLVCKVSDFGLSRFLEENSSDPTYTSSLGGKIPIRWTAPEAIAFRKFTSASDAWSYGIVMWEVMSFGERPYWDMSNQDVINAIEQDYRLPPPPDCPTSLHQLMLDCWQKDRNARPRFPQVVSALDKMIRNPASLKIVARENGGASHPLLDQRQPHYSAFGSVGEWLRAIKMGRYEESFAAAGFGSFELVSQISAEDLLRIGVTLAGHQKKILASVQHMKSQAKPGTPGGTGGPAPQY

[19] = target: Protein-tyrosine kinase 6 (Homo sapiens) (UniProt Q13882); assay: Inhibition of human BRK at 1 uM using polyEy as substrate in presence of 33P-ATP by ProQinase assay
[20] = target: Aurora kinase A (Homo sapiens) (UniProt O14965); assay: Inhibition of recombinant human N-terminal Hi6-tagged Aurora A (2 to 403 residues) expressed in Escherichia coli assessed as remaining activity at 1 uM using LRRLSLGLRRLSLGLRRLSLGLRRLSLG as substrate incubated for 30 mins in presence of [gamma-33P]ATP by filter binding method relative to control
[21] = target: Mitogen-activated protein kinase 11 (Homo sapiens) (UniProt Q15759); assay: Inhibition of human P38beta at 1 uM using ATF2 as substrate in presence of 33P-ATP by ProQinase assay
[22] = target: Serine/threonine-protein kinase PLK2 (Homo sapiens) (UniProt Q9NYY3); assay: Inhibition of human SNK at 1 uM using RBER-GSK3 as substrate in presence of 33P-ATP by ProQinase assay
Sequence of Serine/threonine-protein kinase PLK2 (Homo sapiens) (Q9NYY3 whole entry, looked up): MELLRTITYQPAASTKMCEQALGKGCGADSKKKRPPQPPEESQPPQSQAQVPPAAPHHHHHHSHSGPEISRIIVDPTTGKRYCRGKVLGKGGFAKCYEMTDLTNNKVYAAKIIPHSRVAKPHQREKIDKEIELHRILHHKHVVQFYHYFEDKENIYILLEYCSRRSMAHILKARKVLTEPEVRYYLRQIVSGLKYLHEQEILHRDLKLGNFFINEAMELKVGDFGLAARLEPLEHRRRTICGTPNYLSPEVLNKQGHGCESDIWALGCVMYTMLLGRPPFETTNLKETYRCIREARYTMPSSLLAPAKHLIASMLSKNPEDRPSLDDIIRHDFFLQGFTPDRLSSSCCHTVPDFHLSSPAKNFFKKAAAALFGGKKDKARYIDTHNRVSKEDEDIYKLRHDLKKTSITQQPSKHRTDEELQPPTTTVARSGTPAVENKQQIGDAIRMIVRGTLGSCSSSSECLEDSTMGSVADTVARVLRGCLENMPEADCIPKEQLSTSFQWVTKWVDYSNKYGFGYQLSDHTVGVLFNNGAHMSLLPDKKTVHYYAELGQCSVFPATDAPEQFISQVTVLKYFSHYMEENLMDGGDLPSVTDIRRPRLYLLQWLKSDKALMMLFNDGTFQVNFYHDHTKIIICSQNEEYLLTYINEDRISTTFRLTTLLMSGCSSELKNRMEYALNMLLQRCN

[23] = target: Eukaryotic translation initiation factor 2-alpha kinase 1 (Homo sapiens) (UniProt Q9BQI3); assay: Inhibition of human HRI at 1 uM using casein as substrate in presence of 33P-ATP by ProQinase assay
[24] = target: Ephrin type-B receptor 2 (Homo sapiens) (UniProt P29323); assay: Inhibition of recombinant human N-terminal His6-tagged EPHB2 (560 to 987 residues) expressed in baculovirus infected Sf21 cells assessed as remaining activity at 1 uM using Poly (Glu,Tyr) as substrate incubated for 30 mins in presence of [gamma-33P]ATP by filter binding method relative to control

Structure (SMILES): CC(C)(O)CNc1ncc(-c2ccnc(Nc3ccnc(Cl)c3)n2)c(CC2CC2)n1
- inhibition [1]: inactive
- Activity [2]: 103%
- inhibition [3]: inactive
- IC50 [4]: 8.04 µM
- inhibition [5]: inactive
- Activity [6]: 111%
- inhibition [7]: inactive
- inhibition [8]: inactive
- IC50 [9]: > 10 µM
- inhibition [10]: inactive
- IC50 [11]: > 10 µM
- inhibition [12]: inactive
- inhibition [13]: inactive
- inhibition [14]: inactive
- Activity [15]: 105%
- inhibition [16]: inactive
- Activity [17]: 118%
- Activity [18]: 106%
- inhibition [19]: inactive
- Activity [20]: 110%
- inhibition [21]: inactive
- inhibition [22]: inactive
- inhibition [23]: inactive
- Activity [24]: 109%
